Screens deposited in PubChem BioAssay by several laboratories.
A selection: hits, their analogues and other compounds. The true share with any hit is near 1.9%.
RanGTP-Imp inh: inhibitors of RanGTP-importin-beta interaction, primary screen, biochemical, FRET, CFP-Ran, YFP-importin-beta, homogeneous. Ran GTPase (GTP-bound) - importin-beta complex. cell-free CFP-Ran/YFP-importin-beta FRET ratio. inhibition, % (concentration not given with the values). hit rate 1.1% among 300,000;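 active = more than half of the replicate wells show a fall in the fluorescence ratio signal beyond about 16%, limit read from the data, passing the limit was not always enough; inconclusive = exactly half of the replicate wells pass the set limit; inactive = fewer than half of replicates pass the limit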;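 also: 0% = DMSO wells and 100% = Ran loaded with GDP instead of GTP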
Hck Nef HTS: inhibitors of Nef-activated human Hck kinase, primary screen, biochemical, Z-Lyte FRET, 384-well, Hck-YEEI. AID 463187, 2010. hit rate 0.68% among 220,000. inhibition, % at 20 µM. Recombinant Hck-YEEI plus Nef, Z-Lyte FRET kinase assay;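 active = Hck-Nef kinase inhibition above about 50%, limit read from the data; inactive = inhibition below that limit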;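 also: 0% = DMSO with Hck plus Nef and 100% = Hck alone without Nef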
Target sequence (P08631 whole entry, looked up): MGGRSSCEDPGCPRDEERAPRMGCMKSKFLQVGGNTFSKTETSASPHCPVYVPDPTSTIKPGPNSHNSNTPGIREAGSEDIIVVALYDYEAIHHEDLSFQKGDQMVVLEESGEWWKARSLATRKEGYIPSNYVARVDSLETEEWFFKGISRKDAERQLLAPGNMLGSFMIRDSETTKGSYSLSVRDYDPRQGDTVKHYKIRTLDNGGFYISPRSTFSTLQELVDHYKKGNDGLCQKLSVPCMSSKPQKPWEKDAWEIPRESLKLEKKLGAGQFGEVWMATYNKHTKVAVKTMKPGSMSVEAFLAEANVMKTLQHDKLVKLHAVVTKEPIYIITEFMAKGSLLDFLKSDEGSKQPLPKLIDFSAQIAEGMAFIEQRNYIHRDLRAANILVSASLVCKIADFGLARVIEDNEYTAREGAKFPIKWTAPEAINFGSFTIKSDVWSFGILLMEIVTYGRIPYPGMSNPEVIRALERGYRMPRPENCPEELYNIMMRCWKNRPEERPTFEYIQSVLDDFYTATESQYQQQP
Runt-SMMHC FRET: inhibitors of RUNX1 Runt–CBFb-SMMHC binding, primary screen, biochemical, FRET, Cerulean-Runt, Venus-CBFb-SMMHC, uHTS | Runt-related transcription factor 1 (Homo sapiens) + Core-binding factor subunit beta … | Cerulean-Runt/Venus-CBFb-SMMHC FRET ratio 530/480, 1 h | inhibition, % at 20 µM | hit rate 0.74% among 220,000 | AID 1434, 2008;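 active = mean inhibition across duplicate retests at 20 µM reaching about 50%, limit read from the data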;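 also: 0% = DMSO wells and 100% = wells with excess untagged CBFb-SMMHC; inhibitors lower the FRET ratio by blocking Runt binding to CBFb-SMMHC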
Runt-CBFb FRET: inhibitors of RUNX1 Runt–CBFb binding, primary screen, biochemical, FRET, Cerulean-Runt, Venus-CBFb, uHTS; Runt-related transcription factor 1 (Homo sapiens) + Core-binding factor subunit beta …; hit rate 0.46% among 220,000; inhibition, % at 20 µM; Cerulean-Runt/Venus-CBFb FRET ratio 530/480, 1 h; AID 1496, 2009;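 active = inhibition over about 50% at 20 µM in the single-dose screen, limit read from the data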;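 also: 0% = DMSO wells and 100% = excess unlabeled CBFb competitor control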
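Buffer or medium: Tris pH 7.5 buffer with BSA. Assay system: Cerulean-labeled Runt domain protein. Amount: each fluorescent fusion protein 100 nM. Read-out basis: loss of energy transfer signal. Incubation: 1 h compound exposure, room temperature. Probe or stimulus: Venus-CBFb binding partner, 100 nM. Detection: FRET, excitation 422 nm, emission at 530 and 480 nm.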
Runt-CBFb TRFRET: inhibitors of RUNX1 Runt–CBFb binding, biochemical, TR-FRET; shares compounds with Runt-CBFb FRET; TR-FRET RUNX1 Runt domain-CBFb binding; inhibition, % at 20 µM; hit rate 20% among 480; AID 1502, 2009; in the data active = inhibition above about 40%
The depositor's hits bear a star; i = inactive; ? = inconclusive; / = not tested or not shown.

SMILES | RanGTP-Imp inh | Hck Nef HTS | Runt-SMMHC FRET | Runt-CBFb FRET | Runt-CBFb TRFRET
Cc1ccc(S(=O)(=O)C2(C(=O)N3CCN(c4cc(C)ccc4C)CC3)CC2)cc1 | 1 | 20 | 2 | -4 | /
CCOC(=O)c1[nH]nc(-c2cc(CC)c(O)cc2O)c1-c1cscn1 | -2 | 2 | 0 | 61* | 3
COC(=O)C1=C(C)N(Cc2ccccc2)C(=NCCCCO)N[C@H]1CCc1ccccc1 | 0 | / | / | / | /
O=C(CSc1nc2ccccc2s1)Nc1cc(C(=O)O)cc(C(=O)O)c1 | -1 | 49 | 52 | 55* | 33
CC(C)C(=O)N(c1ccc2oc(=O)sc2c1)S(=O)(=O)c1ccccc1 | 2 | -2 | 63* | 58* | 19
O=C1OC(c2ccccc2)=N/C1=C\C=C\c1ccccc1[N+](=O)[O-] | 2 | 4 | 67 | 74* | 32
Cc1nn(-c2ccccc2)c2c1C(c1ccc(F)cc1F)C(C#N)=C(N)O2 (stereo unspecified) | -3 | 0 | 0 | -2 | /
O=c1[nH]c2ccccc2c(O)c1O | 1 | -38 | 57* | 59* | 39
CCOC(=O)c1c(NC(=O)c2ccccc2)sc2c1CCc1ccccc1-2 | 1 | 8 | 27 | 55* | 6
N=c1oc2ccc3ccccc3c2cc1-c1nnc2n1CCCCC2 | / | 23 | 108* | 52* | -6
COc1ccc(C(=O)N/N=C/c2c(C)[nH]c(=O)[nH]c2=O)cc1 | -1 | 16 | -2 | 1 | /
O=C(O)CCc1cc(I)c(Oc2ccc(O)c(I)c2)c(I)c1 | -9 | 39 | -6 | -5 | /
COc1ccc(CCn2c(=N)c(C(=O)NCCN3CCOCC3)cc3c(=O)n4ccccc4nc32)cc1OC | -1 | / | / | / | /
COc1cc(C2NC(=O)CCC2[N+](=O)[O-])cc(Br)c1OC (stereo unspecified) | -3 | / | / | / | /
COc1ccc(C2CC(=O)N3CN(c4ccc(C)c(Cl)c4)CSC3=C2C#N)cc1 (stereo unspecified) | ? | 1 | 38 | 88* | 8
COc1cc(C(=O)NCCCNC(=O)c2cc(OC)c(OC)c(OC)c2)cc(OC)c1OC | 3 | / | / | / | /
COc1ccc(C2CC(=O)N3CN(c4ccccc4F)CSC3=C2C#N)cc1OC (stereo unspecified) | -158 | 1 | 87* | 52* | 17
CN(CC(=O)Nc1c(Cl)cccc1Cl)C(=O)C1CSC2(C)CCC(=O)N12 (stereo unspecified) | 0 | / | / | / | /
O=C1/C(=C/C=C/c2ccccc2)Oc2c1ccc(O)c2CN1CCN(CCO)CC1 | -5 | -13 | -93 | -327 | /
CCCc1nc(N2CCOCC2)c(C#N)c2c1CCCC2 | 0 | 2 | -6 | 1 | /
COCCOC(=O)C(C#N)c1nc2ccccc2nc1N1CCN(Cc2ccccc2)CC1 (stereo unspecified) | 6 | 3 | 97* | 53* | 1
CCC(=O)/C=C1/Sc2ccccc2N1CC | 1 | 6 | 44 | 55* | 12
Cc1ccc(C(=O)/C=C/C(=O)c2ccc(C)cc2)cc1 | 3 | 35 | 50 | 54* | 19
COc1ccc(C(=O)Oc2ccc3oc(=O)sc3c2)cc1 | 1 | 2 | 40 | 65* | 0
C=CCn1c(N)c(C(=O)OC(C)(C)C)c2nc3ccccc3nc21 | 29* | 41 | 95* | 70* | -5
SMILES | RanGTP-Imp inh | Hck Nef HTS | Runt-SMMHC FRET | Runt-CBFb FRET | Runt-CBFb TRFRET
Cc1cccc(-n2ncc3c2CCCC3NC(=O)CCN2CCCO2)c1C (stereo unspecified) | 1 | / | / | / | /
O=C(CN(Cc1ccc(Cl)cc1)S(=O)(=O)c1ccccc1)NCC1CCCO1 (stereo unspecified) | 0 | / | / | / | /
CCc1ccccc1N1CSC2=C(C#N)C(c3ccccc3F)CC(=O)N2C1 (stereo unspecified) | ? | 3 | 92* | 60* | 0
O=S1(=O)CCOCCCN1Cc1ccccc1Br | 1 | / | / | / | /
O=C(CSc1nc2ccccc2s1)Nc1ccc(Cl)c(C(=O)O)c1 | 3 | 38 | 17 | 16 | /
COc1ccc(C(=O)Oc2cccc3cccnc23)cc1[N+](=O)[O-] | 0 | 13 | 2 | 0 | /
COc1ccc(/C=C(\C#N)C(=O)Nc2cccc3ncccc23)cc1OC | 50* | 32 | 60* | 69* | 64*
CCCn1nc(NC(=O)c2cccs2)c2cc3cccc(C)c3nc21 | 95* | 32 | 85* | 64* | 27
O=c1c2ccccc2sc2ccc(Cl)cc12 | 20* | 8 | 128* | 69* | i
COc1ccc(N2C(=O)C(Cl)=C(Oc3cccc(OC)c3)C2=O)cc1 | / | 31 | 44 | 57* | 43*
CCN1C(=O)/C(=C/c2ccc(OC)c(OC)c2)N=C1SCC(=O)NCc1ccco1 | 11 | 17 | 25 | 4 | /
OCCN1CCN(C(=S)c2ccc(Cl)cc2)CC1 | 6 | 6 | 40 | 53* | 11
COc1cc2c(cc1OC)C(C)N(C(=O)c1ccc(Br)o1)CC2 (stereo unspecified) | -1 | 0 | 2 | 0 | /
Cc1ccc(-c2noc(CCCc3ccccc3)n2)cc1 | 1 | 1 | -11 | -1 | /
CC1(C)CC(=O)C2=C(C1)Nc1[nH]c(=S)[nH]c(=O)c1C2c1ccccc1 (stereo unspecified) | 4 | 0 | 59* | 50* | 12
O=C1C=CC(=O)N1N(c1ccccc1)c1ccccc1 | 1 | -4 | / | 72* | -20
COCCNC(=O)/C(C#N)=C/c1c(N2CCCCCC2)nc2ccccn2c1=O | 0 | / | / | / | /
CCN(CC)S(=O)(=O)c1ccc(OC)c(NS(=O)(=O)c2ccc(F)cc2)c1 | -2 | -1 | 149 | 50* | -11
Cc1ccc(NS(=O)(=O)c2ccc(NC(=O)c3cccs3)cc2)cc1 | 1 | -1 | 3 | 1 | /
COCCOC(=O)C1=C(C)NC2=C(C(=O)CC(C)(C)C2)C1c1cccnc1 (stereo unspecified) | 11 | 23 | 109* | 50* | 19
O=C(CCC1CCCNC1)c1ccccc1 (stereo unspecified) | -1 | / | / | / | /
CNC(=O)/C(C#N)=C/c1c(N(Cc2ccccc2)Cc2ccccc2)nc2ccccn2c1=O | 1 | 0 | 90* | 63* | 3
Cc1[nH]c2ccccc2c1N=Nc1ccccc1C(=O)O | 5 | -2 | -20 | 52* | 17
Cc1nc(C2CC(=O)OC23CCCCC3)cs1 (stereo unspecified) | -4 | 1 | 3 | -2 | /
CN1CCc2c(sc3c2C(=O)NC(c2cccc(OC(=O)c4cccs4)c2)N3)C1 (stereo unspecified) | 140* | 24 | 106* | 51* | 6
S=c1[nH]c(-c2ccc(Cl)cc2)cs1 | 3 | 13 | 35 | 50* | 9
